Results published in paper PMC3723589 (Channels, 2010).
“And” between values parts separate entries of the source, which are not always exact repeats. Equal values may be shown once. “Also recorded” adds a separate entry of the source. Read-outs that look alike come from different tables or passages of the source.

Key:
mouse Slo1 K+ channels [1] = biological target: T1, mouse Slo1 K+ channels (Mus musculus, UniProt Q08460); assay: Block of Slo1 currents, blocker applied extracellularly to outside-out patches; assay type: cell-based
T1 sequence (Q08460 66-1209 limits assumed): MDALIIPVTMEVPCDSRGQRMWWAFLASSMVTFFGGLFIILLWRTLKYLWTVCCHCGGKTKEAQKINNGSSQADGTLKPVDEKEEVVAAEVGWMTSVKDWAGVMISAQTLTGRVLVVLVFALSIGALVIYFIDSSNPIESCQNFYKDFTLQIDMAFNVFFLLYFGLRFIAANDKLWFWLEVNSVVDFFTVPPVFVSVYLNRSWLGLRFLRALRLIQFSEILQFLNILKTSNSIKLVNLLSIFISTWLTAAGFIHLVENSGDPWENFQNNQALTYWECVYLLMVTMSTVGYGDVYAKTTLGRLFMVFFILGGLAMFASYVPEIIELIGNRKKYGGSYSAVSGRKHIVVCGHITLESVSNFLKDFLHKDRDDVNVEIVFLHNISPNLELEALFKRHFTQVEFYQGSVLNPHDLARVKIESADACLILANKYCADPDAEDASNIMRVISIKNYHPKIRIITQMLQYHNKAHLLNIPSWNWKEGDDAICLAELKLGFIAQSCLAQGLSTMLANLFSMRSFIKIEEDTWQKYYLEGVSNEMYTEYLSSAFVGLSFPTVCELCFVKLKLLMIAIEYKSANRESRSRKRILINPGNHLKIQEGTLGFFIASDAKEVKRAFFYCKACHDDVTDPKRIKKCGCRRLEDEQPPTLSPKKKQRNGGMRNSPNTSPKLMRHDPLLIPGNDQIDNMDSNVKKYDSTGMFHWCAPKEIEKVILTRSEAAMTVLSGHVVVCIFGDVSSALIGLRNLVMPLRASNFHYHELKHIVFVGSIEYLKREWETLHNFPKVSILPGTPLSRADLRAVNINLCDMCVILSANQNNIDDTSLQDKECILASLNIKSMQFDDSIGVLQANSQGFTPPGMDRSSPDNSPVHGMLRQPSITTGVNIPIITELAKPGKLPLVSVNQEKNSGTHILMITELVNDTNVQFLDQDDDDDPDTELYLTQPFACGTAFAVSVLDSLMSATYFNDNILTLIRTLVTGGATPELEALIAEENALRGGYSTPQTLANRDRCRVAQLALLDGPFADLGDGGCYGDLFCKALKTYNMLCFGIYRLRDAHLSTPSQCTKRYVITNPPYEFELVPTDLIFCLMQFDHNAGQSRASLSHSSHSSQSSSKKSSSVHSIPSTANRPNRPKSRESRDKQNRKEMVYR

[2] = biological target: T2, MC13 (Slo1(1-181):Slo3(171-1121)) (Mus musculus, UniProt O54982); assay: Block of MC13; assay type: cell-based; conditions: for effect of extracellular 4-AP on MC13/Slo3 currents: 4-AP up to 100 mM at pH 7.0, pipette pH 8.5
T2 sequence (Q08460 66-246 partner, one chain of several): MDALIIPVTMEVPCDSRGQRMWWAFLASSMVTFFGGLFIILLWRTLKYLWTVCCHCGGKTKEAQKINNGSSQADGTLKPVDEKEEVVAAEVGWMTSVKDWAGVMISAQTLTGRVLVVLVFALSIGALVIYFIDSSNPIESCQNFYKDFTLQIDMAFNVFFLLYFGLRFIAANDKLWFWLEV

[3] = tested on: MC13 (Slo1(1-181):Slo3(171-1121)); assay: Block of MC13; assay type: cell-based, mouse; conditions: at 0 mV
mouse Slo1 K+ channels [4] = biological target: T1, mouse Slo1 K+ channels; assay: Block of Slo1 currents, blocker applied cytosolically to inside-out patches; assay type: cell-based; conditions: for zδ / zc / zo / zo (zδ) / Kd: 300 μM Ca2+; for zc / zo / zo (zδ) / Kd: pH 8.5
[5] = biological target: T2, MC13 (Slo1(1-181):Slo3(171-1121)); assay type: cell-based; conditions: pH 8.5
mouse Slo3 K+ channels [6] = biological target: T3, mouse Slo3 K+ channels (Mus musculus, UniProt O54982); assay type: cell-based
T3 sequence (O54982 1-1121): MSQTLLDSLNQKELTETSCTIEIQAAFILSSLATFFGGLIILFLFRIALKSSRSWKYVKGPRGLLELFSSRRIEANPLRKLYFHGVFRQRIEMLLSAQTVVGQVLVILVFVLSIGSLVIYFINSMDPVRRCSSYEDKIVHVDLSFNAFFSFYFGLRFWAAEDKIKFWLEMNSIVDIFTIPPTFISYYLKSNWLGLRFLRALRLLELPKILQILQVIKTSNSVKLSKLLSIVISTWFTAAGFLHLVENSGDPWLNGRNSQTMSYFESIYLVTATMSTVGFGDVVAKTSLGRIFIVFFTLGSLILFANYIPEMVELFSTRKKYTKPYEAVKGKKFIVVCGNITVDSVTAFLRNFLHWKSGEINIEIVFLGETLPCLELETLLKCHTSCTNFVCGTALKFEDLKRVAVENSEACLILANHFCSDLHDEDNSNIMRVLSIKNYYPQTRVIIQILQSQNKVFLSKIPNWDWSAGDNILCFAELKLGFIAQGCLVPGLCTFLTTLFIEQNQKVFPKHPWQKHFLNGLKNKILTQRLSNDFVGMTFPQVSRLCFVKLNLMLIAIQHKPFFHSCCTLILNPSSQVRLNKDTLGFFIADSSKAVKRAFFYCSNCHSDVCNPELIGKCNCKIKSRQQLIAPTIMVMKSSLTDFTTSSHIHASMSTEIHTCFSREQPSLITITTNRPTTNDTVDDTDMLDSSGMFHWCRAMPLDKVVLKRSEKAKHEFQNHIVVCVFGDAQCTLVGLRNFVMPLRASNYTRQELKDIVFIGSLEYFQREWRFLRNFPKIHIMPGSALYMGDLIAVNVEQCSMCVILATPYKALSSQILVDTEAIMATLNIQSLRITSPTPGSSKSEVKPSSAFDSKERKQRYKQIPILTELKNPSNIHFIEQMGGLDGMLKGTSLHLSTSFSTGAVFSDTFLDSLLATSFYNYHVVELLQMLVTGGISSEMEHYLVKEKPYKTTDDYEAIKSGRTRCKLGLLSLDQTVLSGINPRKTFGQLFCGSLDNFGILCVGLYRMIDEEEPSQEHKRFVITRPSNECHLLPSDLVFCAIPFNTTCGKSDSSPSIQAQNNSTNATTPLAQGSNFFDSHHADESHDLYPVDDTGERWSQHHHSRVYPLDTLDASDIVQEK

[7] = pK and percent protonation of tertiary amines; assay type: physicochemical; conditions: calculated from pK 9.2
human sperm = conditions: cited from earlier work
murine sperm = conditions: cited from earlier work
mouse Slo3 K+ channels [8] = biological target: T4, mouse Slo3 K+ channels (Mus musculus, UniProt O54982); assay: Block of Slo3 currents by extracellular blockers; assay type: cell-based
T4 sequence (O54982 171-1121 limits assumed): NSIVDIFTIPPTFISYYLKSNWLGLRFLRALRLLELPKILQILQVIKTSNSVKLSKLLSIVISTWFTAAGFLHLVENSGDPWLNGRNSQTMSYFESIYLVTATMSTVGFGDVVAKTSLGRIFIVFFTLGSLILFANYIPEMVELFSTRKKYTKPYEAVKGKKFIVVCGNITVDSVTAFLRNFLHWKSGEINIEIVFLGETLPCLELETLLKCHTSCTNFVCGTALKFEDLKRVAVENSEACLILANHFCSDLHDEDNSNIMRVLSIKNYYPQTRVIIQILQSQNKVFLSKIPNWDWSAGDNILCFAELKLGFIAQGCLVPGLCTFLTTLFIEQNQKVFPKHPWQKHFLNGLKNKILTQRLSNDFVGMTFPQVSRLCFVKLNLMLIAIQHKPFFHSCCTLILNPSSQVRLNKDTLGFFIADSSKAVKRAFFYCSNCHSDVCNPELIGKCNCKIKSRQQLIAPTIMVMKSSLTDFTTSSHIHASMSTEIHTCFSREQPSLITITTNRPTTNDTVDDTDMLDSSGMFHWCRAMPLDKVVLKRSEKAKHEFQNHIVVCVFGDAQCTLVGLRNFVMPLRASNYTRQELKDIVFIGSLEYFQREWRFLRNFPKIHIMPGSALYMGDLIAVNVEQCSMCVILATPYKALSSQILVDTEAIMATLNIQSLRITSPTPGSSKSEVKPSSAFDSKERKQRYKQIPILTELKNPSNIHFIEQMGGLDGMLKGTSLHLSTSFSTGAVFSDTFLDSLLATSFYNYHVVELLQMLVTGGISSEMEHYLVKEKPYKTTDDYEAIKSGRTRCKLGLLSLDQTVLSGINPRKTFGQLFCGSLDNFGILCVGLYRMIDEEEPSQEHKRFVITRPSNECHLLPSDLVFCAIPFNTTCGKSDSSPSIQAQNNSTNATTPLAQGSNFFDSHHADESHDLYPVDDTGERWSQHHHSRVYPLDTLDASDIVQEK

Slo1-Y294V = Slo1-Y294V (Mus musculus, UniProt Q08460, Y359V); assay: Block of Slo1-Y294V currents by extracellular CTX or TEA; assay type: cell-based; conditions: TEA up to 10 mM
Chain of Slo1-Y294V (Q08460 66-1209 Y359V limits assumed): as the sequence (Q08460 66-1209 limits assumed) above, with Y294V counted along it
Method in brief: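 Excised outside-out patches at room temperature (~22–25°C), with blocker applied to the extracellular face by a multi-barrel local perfusion system, one barrel flowing at a time. The extracellular solution was (mM) 140 K-methanesulfonate, 20 KOH, 10 HEPES, 2 MgCl2, pH 7.0. The pipette (cytosolic) solution was 140 K-methanesulfonate, 20 KOH, 10 HEPES, with 10 μM Ca2+ for CTX tests.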

BK single channels [9] = conditions: symmetrical K+ solutions, cited from earlier work
BK single channels [10] = conditions: symmetrical K+ solutions, cited from earlier work; remark: listed apart in the source
Slo1/BK-type channels = conditions: read-out: extracellular TEA concentration for blockade (half block); cited from earlier work
sperm = conditions: TEA at 2.5–10 mM; cited from earlier work
[11] = cytosolic 4-AP, fit OB-CB (2') 4 params
[12] = cytosolic 4-AP, fit OB-CB (2a) 2 params
[13] = cytosolic TEA, fit OB-CB (2') 4 params
[14] = cytosolic TEA, fit OB-CB (2a) 2 params
[15] = cytosolic TEA, 0 Ca2+, fit OB-CB (2a) 2 params
[16] = read-out: Kb, block by cytosolic TEA

Nc1ccncc1 [4-AP, 4-aminopyridine]
zo (mouse Slo1 K+ channels [1]; extracellular 4-AP, 300 μM Ca2+, pH 8.5, fit OB-CB (2a) 2 params): 0.48 ± 0.04 e | effect of extracellular 4-AP on MC13/Slo3 currents [2]: relatively insensitive; also recorded: little effect; also recorded: essentially no blocking effect | effect of extracellular 4-AP on MC13/Slo3 currents ([2]; listed as 4-APo): without effect | difference in affinity of Slo1 and Slo3 channels for extracellular 4-AP [3]: at least 20 fold | zδ (mouse Slo1 K+ channels [4]; cytosolic 4-AP at pH 7.0, Scheme 1a (Fig. 7C)): 0.17 ± 0.01 e and 0.18 ± 0.02 e | zδ (mouse Slo1 K+ channels [4]; cytosolic 4-AP at pH 8.5, Scheme 1a (Fig. 7D)): 0.05 ± 0.06 e | zδ (mouse Slo1 K+ channels [4]; cytosolic 4-AP at pH 8.5, state-independent Scheme 2a (Fig. 7D)): 0.11 ± 0.03 e | zc (mouse Slo1 K+ channels [4]; [11]): 0.33 ± 0.32 e | zo (mouse Slo1 K+ channels [4]; [11]): 0.12 ± 0.03 e | zc (mouse Slo1 K+ channels [4]; [12]): 0.10 ± 0.02 e | zo (zδ) (mouse Slo1 K+ channels [4]; cytosolic 4-AP, state-independent OB-CB (2a) 2 params): 0.10 ± 0.02e e | z(p) (mouse Slo1 K+ channels [4]; cytosolic 4-AP, pH 7.0 and 8.5 fit simultaneously with two-site Scheme 3): 0.19 ± 0.02 e | zc ([5]; cytosolic 4-AP, fit OB-CB (2') 4 params (zo fixed 0)): 0.26 + 1.05 e | zo [5, 12]: 0.17 ± 0.02 e | zo (zδ) ([5]; cytosolic 4-AP, open channel block OB (1a) 2 params): 0.02 ± 0.03 e | zo (mouse Slo3 K+ channels [6]; cytosolic 4-AP, pH 8.5, fit OB-CB (2a) 2 params): 0.16 ± 0.01 e | Slo3 more sensitive than Slo1 to cytosolic 4-AP (mouse Slo3 K+ channels [6]; open channel block): 10–15 fold | percent protonated ([7]; 4-AP at pH 7.0): 99.4% | percent protonated ([7]; 4-AP at pH 8.5): 83.4% | concentration disrupting volume regulation (human sperm): 1 to 4 mM | concentration disrupting volume regulation (murine sperm): 1 to 4 mM

CC[N+](CC)(CC)CC [TEA, tetraethylammonium]
block of Slo1 current (mouse Slo1 K+ channels [1]; 250 μM extracellular TEA, at 0 mV): about 50% | zo (mouse Slo1 K+ channels [1]; extracellular TEA, 300 μM Ca2+, pH 8.5, fit OB-CB (2') 4 params (zc fixed 0)): 0.23 ± 0.04 e | zc (voltage-dependence of closed state block) (mouse Slo1 K+ channels [1]; extracellular TEA, 300 μM Ca2+, pH 8.5, fit OB-CB (2a) 2 params): 0.23 ± 0.02 e | zo (voltage-dependence of open state block) (mouse Slo1 K+ channels [1]; extracellular TEA, pipette 300 μM Ca2+, pH 8.5, fit OB (1a) 2 params): 0.34 ± 0.02 e | Kd (mouse Slo1 K+ channels [1]; read-out: Kbc (affinity of blocker to closed state), extracellular TEA, 300 μM Ca2+, pH 8.5, fit OB-CB (2a) 2 params): 174 ± 8 µM | Kd (mouse Slo1 K+ channels [1]; read-out: Kbo (affinity of blocker to open state), extracellular TEA, pipette 300 μM Ca2+, pH 8.5, fit OB (1a) 2 params): 132 ± 6.9 µM | effect of extracellular TEA on MC13 ([2]; TEA up to 10 mM): only minor effects; also recorded: minimal effect | zc (mouse Slo1 K+ channels [4]; [13]): 0.57 ± 0.32 e | zo (mouse Slo1 K+ channels [4]; [13]): 0.16 ± 0.20 e | zc (mouse Slo1 K+ channels [4]; [14]): 0.22 ± 0.02 e | zo (mouse Slo1 K+ channels [4]; [14]): 0.22 ± 0.02 e | zo (zδ) (mouse Slo1 K+ channels [4]; cytosolic TEA, open channel block OB (1a) 2 params): 0.15 ± 0.02 e | Kd (mouse Slo1 K+ channels [4]; read-out: Kbc, cytosolic TEA, fit OB-CB (2') 4 params): 61400 ± 34800 µM | Kd (mouse Slo1 K+ channels [4]; read-out: Kbc, cytosolic TEA, fit OB-CB (2a) 2 params): 73500 ± 4500 µM | Kd (mouse Slo1 K+ channels [4]; read-out: Kbo, cytosolic TEA, fit OB-CB (2') 4 params): 78600 ± 22600 µM | Kd (mouse Slo1 K+ channels [4]; read-out: Kbo, cytosolic TEA, fit OB-CB (2a) 2 params): 73500 ± 4500 µM | zc ([5]; cytosolic TEA, 0 Ca2+, fit OB-CB (2') 4 params (zo fixed 0)): 0.06 ± 0.20 e | zc [5, 15]: 0.05 ± 0.02 e | zo (z) [5, 15]: 0.05 ± 0.02 e | Kd ([5]; read-out: Kbc, cytosolic TEA, 0 Ca2+, fit OB-CB (2') zo = zc = 0 e): 2360 ± 420 µM | Kd ([5]; read-out: Kbc, cytosolic TEA, 0 Ca2+, fit OB-CB (2a) 2 params): 2010 ± 290 µM | Kb ([5]; read-out: Kbo (Kb), cytosolic TEA, 0 Ca2+, fit OB-CB (2a) 2 params): 2010 ± 290 µM | Kd ([5]; read-out: Kbo, cytosolic TEA, 0 Ca2+, fit OB (1a) zo = 0 e): 330 ± 10 µM | Kd ([5]; read-out: Kbo, cytosolic TEA, 0 Ca2+, fit OB-CB (2') zo = zc = 0 e): 560 ± 60 µM | block of Slo3 (mouse Slo3 K+ channels [8]): resistant to block | effect of extracellular TEA on Slo1-Y294V (Slo1-Y294V): lack of effect | Kb (BK single channels [9]; [16]): 34700 µM | zδ (BK single channels [9]): 0.27 e | Kb (BK single channels [10]; [16]): 60000 µM | zδ (BK single channels [10]): 0.26 e | IC50 (Slo1/BK-type channels): 200 to 300 µM | effects on sperm function (sperm): not produced
